Assay outcomes deposited in PubChem by several laboratories.
An excerpt weighted towards active compounds, which were near 2.1% of everything screened.
MEKK2wt PB1 HTS – raises or lowers MEK5 binding to wildtype human MEKK2 PB1 domain. Q9Y2U5. bead flow cytometry, Alexa488-MEK5 binding to MEKK2 WT; actives lie on both sides. hit rate 1.1% among 290,000. binding response (% of control), % at 10 µM. AID 1531; in the data active means binding response below about 67% or above about 130%
MEKK3 PB1 HTS – MEKK3-MEK5 PB1 interaction, increase or decrease; bead-based flow cytometry, Alexa488-MEK5 binding to MEKK3; actives lie on both sides; 0 = blocked by unlabeled MEK5, 100 = vehicle; binding response (% of control), % at 10 µM; hit rate 1.4% among 290,000;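 active means binding response more than 3 SD above or below the average of its plate-row segment, actives on both sides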;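 further: Alexa488 bead fluorescence after subtracting the streptavidin-only scavenger bead signal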
GSK3 alpha inh – inhibitors of human GSK-3 alpha kinase; hit rate 0.1% among 320,000; inhibition, % at 10 µM; ADP-Glo luminescence, 60 min;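 active means more than half of replicates show inhibition above 20%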;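 further: GST-tagged GSK-3 alpha with peptide substrate and 25 µM ATP; 0% = DMSO neutral wells and 100% = GW8510 positive control wells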
MEKK2mut PB1 HTS – signal of MEK5 binding to mutant human MEKK2 PB1 domain | hit rate 0.35% among 290,000 | AID 1530 | bead flow cytometry, Alexa488-MEK5 binding to MEKK2 mutant | percent response, % at 10 µM; in the data active means percent response above about 24%, passing the limit was not always enough
STK33 kinase inh – blocks human STK33 kinase activity; inhibition, % at 10 µM; AID 2661; hit rate 0.073% among 320,000; purified STK33, MBP phosphorylation, ADP-Glo luminescence;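 active means inhibition at or above 25%, using the most active replicate where run in duplicate; inactive means inhibition below 25%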
GSK3beta inhib – blocks human GSK3beta kinase activity; GST-GSK3beta kinase, ADP-Glo luminescence, 60 min; stronger effect = lower value; P49841; hit rate 0.038% among 300,000; activity score (negative = inhibition), % at 10 µM;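 active means more than half of replicate wells score below -50%, meaning over 50% inhibition versus plate controls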;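 further: 0% = median DMSO wells and -100% = median GW8510 positive control wells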
Target sequence (P49841 whole entry, looked up): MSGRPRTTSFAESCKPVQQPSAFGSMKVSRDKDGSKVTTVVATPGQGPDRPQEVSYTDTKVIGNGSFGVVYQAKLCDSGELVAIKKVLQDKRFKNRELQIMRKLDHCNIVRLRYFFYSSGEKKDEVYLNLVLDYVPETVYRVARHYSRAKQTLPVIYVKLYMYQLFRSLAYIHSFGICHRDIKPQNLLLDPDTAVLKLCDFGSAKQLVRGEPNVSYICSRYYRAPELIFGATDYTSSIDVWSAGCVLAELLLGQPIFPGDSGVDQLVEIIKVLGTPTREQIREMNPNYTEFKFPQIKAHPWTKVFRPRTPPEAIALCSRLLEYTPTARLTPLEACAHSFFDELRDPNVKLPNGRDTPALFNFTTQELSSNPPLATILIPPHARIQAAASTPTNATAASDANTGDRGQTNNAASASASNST
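Test system: GST-fused GSK3beta enzyme, cell-free | Quantity: 1.6 ng GST-GSK3beta enzyme per well | Reagent: 25 µM ATP with peptide substrate | Schedule: 60 min enzyme reaction, room temperature | Signal: Luminescent ADP-Glo measurement of ADP formed | Read-out basis: Score relative to plate controls | Control set: DMSO and 20 µM GW8510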
MEKK2wt confirm – raises or lowers MEK5 binding to wildtype human MEKK2, retest | bead flow cytometry, Alexa488-MEK5 binding to MEKK2 WT; actives lie on both sides | AID 1892 | shares compounds with MEKK3 PB1 HTS | hit rate 2.4% among 5,900 | binding response (% of control), % at 10 µM; in the data active means binding response below about 16% or above about 210%; inactive means in between
MEKK2mut confirm – signal of MEK5 binding to mutant human MEKK2, retest. percent response, % at 10 µM. bead flow cytometry, Alexa488-MEK5 binding to MEKK2 mutant. hit rate 2% among 5,900. shares compounds with MEKK3 PB1 HTS; in the data active means percent response mostly above about 71%, no sharp cut-off; inactive means mostly below about 38%;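 further: higher means compound restores mutant binding toward wildtype level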
MEKK3 confirm – MEKK3-MEK5 PB1 inhibition, single concentration confirmation. shares compounds with MEKK3 PB1 HTS. bead flow cytometry, Alexa488-MEK5 binding to MEKK3; stronger effect = lower value. binding response (% of control), % at 10 µM. hit rate 1.8% among 5,900;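 active means binding response below 72% of control, or above a set upper limit, though filed actives all read lower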;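 further: 100% = DMSO only wells and 0% = binding blocked by excess unlabeled MEK5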
Numbers without * were called inactive; . = not tested or not shown; [ ] = dose if it differs, or a comment.

SMILES | MEKK2wt PB1 HTS | MEKK3 PB1 HTS | GSK3 alpha inh | MEKK2mut PB1 HTS | STK33 kinase inh | GSK3beta inhib | MEKK2wt confirm | MEKK2mut confirm | MEKK3 confirm
O=C(Nc1cccc(-c2cccc(Cl)c2)c1)C1CCN(CC2CCOC2)CC1 (stereo not given) | 151.0* | 108.0 | 0.8 | 41.0* | -2.3 | -2.9 | 161.0 | 35.0 | 111.0
COc1cccc(CN2CCC(C(=O)Nc3ccc(-c4cccc(C)c4)cc3)CC2)c1O | 133.0 | 98.0 | -0.2 | 22.0 | 0.0 | 2.3 | . | . | .
Cc1cccc(NC(=S)N(CCCN2CCCC2)Cc2cccn2Cc2ccc(Cl)cc2)c1 | 206.0* | 110.0 | 1.0 | 65.0* | -1.0 | 0.1 | 169.0 | 41.0 | 109.0
COc1ccc(C2=NN(CC(=O)NCc3ccco3)C(=O)CC2)cc1 | 108.0 | 130.0* | 1.0 | 0.0 | 0.5 | -3.2 | 105.0 | 3.0 | 102.0
Cc1ccsc1/C=N/NC(=O)C1CC(=O)N(c2ccc(F)cc2)C1 (stereo not given) | 94.0 | 94.0 | 1.9 | -3.0 | -15.1 | -3.6 | . | . | .
O=C(NCCCN1CCOCC1)c1ccc(/C=C2\Oc3ccccc3N(Cc3ccccc3F)C2=O)cc1 | 133.0 | 105.0 | -1.5 | 22.0 | -0.8 | -7.9 | . | . | .
CSCCC(NC(=O)COc1ccccc1)C(=O)N1CC(C)OC(C)C1 (stereo not given) | . | . | 0.0 | . | -0.8 | . | . | . | .
O=C(N1CCCC1)C12CC3CC(CC(Cl)(C3)C1)C2 | 108.0 | 103.0 | -1.6 | 5.0 | -0.6 | 2.4 | . | . | .
COc1ccc(CN2CCC(N(CCc3ccccc3)Cc3ccccc3)CC2)c(OC)c1 | 161.0* | 90.0 | 3.7 | 52.0* | -2.3 | -1.2 | 152.0 | 25.0 | 110.0
CCCCC(=O)NCc1ccc2c(c1)cc(C)n2C | 86.0 | 93.0 | 2.5 | -3.0 | 0.2 | 0.4 | . | . | .
O=C(CSc1nc2ccccc2c(=O)n1-c1ccc(OC(F)F)cc1)NCc1cccs1 | 105.0 | 138.0* | -2.5 | 0.0 | -1.4 | 0.9 | 100.0 | 0.0 | 102.0
CC(=O)c1ccccc1NC(=O)COC(=O)Cc1cccc(C(F)(F)F)c1 | . | . | 0.7 | . | -0.8 | . | . | . | .
COc1cc(/C=N/NC(=O)CCc2c(C)n[nH]c2C)ccc1O | 111.0 | 123.0* | -3.7 | 6.0 | -0.7 | 0.1 | 104.0 | 5.0 | 104.0
CN(c1ccccc1)c1cc(=O)[nH]c(=O)[nH]1 | 93.0 | 92.0 | -0.2 | -2.0 | -1.0 | -1.8 | . | . | .
CN(CCO)C(=O)c1cccc2c1-c1ccccc1C2=O | 90.0 | 81.0*[inhibitor] | 1.0 | -11.0 | -0.1 | 0.3 | 101.0 | -1.0 | 101.0
CCOC(=O)CCC(=O)NCc1ccc2[nH]c(C)cc2c1 | 81.0 | 82.0*[inhibitor] | -1.4 | -5.0 | -1.2 | -1.9 | 94.0 | 0.0 | 100.0
CCNCC(=O)N1c2ccccc2CCc2ccc(NC(C)=O)cc21 | 102.0 | 93.0 | 0.2 | -3.0 | -0.4 | 1.3 | . | . | .
Nc1nonc1C(=O)NCCNCc1c(OCc2ccccc2F)ccc2ccccc12 | 164.0* | 111.0 | . | 26.0* | 0.7 | 1.8 | 146.0 | 19.0 | 106.0
Cc1cccc(N2CCc3c2nc2ccc(Br)cc2c3N)c1 | 96.0 | 124.0* | 6.3 | 18.0 | -1.4 | 3.5 | 121.0 | 22.0 | 111.0
CCOC(=O)c1sc(NC(=O)c2cc3n(n2)C(C(F)(F)F)CC(c2cccs2)N3)c(C(=O)OCC)c1C (stereo not given) | 95.0 | 98.0 | -3.1 | 0.0 | -0.4 | 0.9 | . | . | .
Cn1ccnc1SCC(=O)N1CCN(S(=O)(=O)c2ccccc2)CC1 | 4.0*[inhibitor] | 4.0*[inhibitor] | -1.4 | 2.0 | -1.1 | 3.1 | 99.0 | 7.0 | 102.0
CN(CC(=O)NCc1ccc(F)cc1)S(=O)(=O)c1cccc2nsnc12 | 97.0 | 98.0 | 2.5 | -5.0 | -1.3 | -0.6 | . | . | .
C#CCOCCOCCOCCNc1nc(N2CCN(C(=O)[C@H]([C@@H](C)CC)n3cc([C@@H](N)CC(C)C)nn3)CC2)nc(N2CCN(C(=O)[C@H](Cc3cc4ccccc4[nH]3)n3cc([C@@H](N)C(C)CC)nn3)CC2)n1 (stereo not given in full) | 184.0* | 61.0 | . | 37.0* | . | -6.9 | 227.0* | 90.0* | 106.0
CCOC(=O)N1CCN(c2nc3ccc(C(=O)c4ccccc4)cc3n3cnnc23)CC1 | 99.0 | 101.0 | -0.9 | 2.0 | 1.4 | -3.0 | . | . | .
Cc1ccccc1OCCN(C#N)c1nc(N(C)C)nc(N(C)C)n1 | 97.0 | 105.0 | -0.2 | 5.0 | -2.5 | 0.5 | . | . | .
SMILES | MEKK2wt PB1 HTS | MEKK3 PB1 HTS | GSK3 alpha inh | MEKK2mut PB1 HTS | STK33 kinase inh | GSK3beta inhib | MEKK2wt confirm | MEKK2mut confirm | MEKK3 confirm
CSc1ccccc1NC(=O)CN(c1cccc(C)c1)S(C)(=O)=O | 81.0 | 67.0*[inhibitor] | 0.6 | -11.0 | 0.3 | -0.4 | 98.0 | -7.0 | 98.0
CCOC(=O)N1CCN(C(=O)CSc2nc(-c3cccc(C)c3)ns2)CC1 | 134.0* | 147.0* | 0.9 | 10.0 | -2.6 | 1.4 | 106.0 | 12.0 | 106.0
CCOC(=O)c1sc2nc(CSc3ccccc3)nc(N3CCC(C(N)=O)CC3)c2c1C | 95.0 | 105.0 | 0.0 | -5.0 | 0.4 | 0.3 | . | . | .
Cn1c(=O)c2c(ncn2CC(=O)N2CCN(C(=O)c3ccco3)CC2)n(C)c1=O | 50.0*[inhibitor] | 85.0 | 4.6 | -9.0 | -2.0 | -0.8 | 107.0 | 8.0 | 109.0
S=c1nc(SCc2ccccc2)[nH]c2ccccc12 | 50.0 | 49.0*[inhibitor] | -1.7 | -18.0 | -0.2 | -4.0 | 115.0 | 4.0 | 102.0
CC(/C=C/c1ccccc1)=N/NC(=O)C(O)c1ccccc1 (stereo not given) | 112.0 | 156.0* | -0.6 | 1.0 | -0.9 | -1.0 | 101.0 | 1.0 | 101.0
COc1ccc(-n2cc(CNCCc3ncc(C)[nH]3)c(-c3ccccc3Cl)n2)cc1 | 153.0* | 104.0 | -0.5 | -5.0 | 0.8 | -3.2 | 167.0 | 38.0 | 108.0
CC(=O)Nc1ccc(S(=O)(=O)NCC(=O)OCC(=O)NNC(=O)c2ccccc2)cc1 | . | . | -3.2 | . | -1.9 | . | . | . | .
O=C(O)c1ccc(/C=N/NC(=O)C(O)(c2ccccc2)c2ccccc2)cc1 | 103.0 | 101.0 | -0.4 | 0.0 | 0.2 | -0.9 | . | . | .
CCCN(CCC)CCNC(=O)c1cc2c(-c3ccc(Cl)cc3)nn(C)c2s1 | 184.0* | 106.0 | 7.5 | 42.0* | 1.7 | -11.6 | 190.0 | 92.0* | 113.0
C=CCN1c2ccccc2[C@]23C[C@@H](C(=O)OC)N(C(=O)c4cc(C)oc4C)C2=NC(C(=O)OC)=C(C(=O)OC)[C@H]13 | 147.0* | 127.0 | 0.5 | 2.0 | 0.7 | 2.1 | 94.0 | -4.0 | 93.0
CC1(C)CC(C)(O)N(Cc2ccccc2)C(=S)N1 (stereo not given) | 112.0 | 133.0* | 1.7 | 1.0 | -1.6 | 0.2 | 101.0 | 2.0 | 101.0
O=C(NCCN1CCOCC1)c1ccc2c(c1)N(Cc1ccccc1F)C(=O)c1ccccc1S2 | 111.0 | 106.0 | -4.0 | 9.0 | 0.9 | -1.5 | . | . | .
Cc1cccc(C)c1NC(=O)C1CCCN1S(=O)(=O)c1ccccc1 (stereo not given) | 100.0 | 99.0 | 1.0 | -1.0 | -0.4 | . | . | . | .
